Measured values: ChEMBL document CHEMBL1149914 (J Med Chem, 2008)

How the values were obtained:
[1] = biological target: Sodium-dependent serotonin transporter (Homo sapiens, UniProt P31645); assay: Displacement of [125I]RTI55 from SERT
How it was run: (§1)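 [125I]RTI-55 at 0.01 nM (s.a. 2200 Ci/mmol) competitive binding. Drugs and blocker in 55.2 mM sodium phosphate pH 7.4 with 1 mg/mL BSA. Radioligand in the same buffer with chymostatin 25 μg/mL, leupeptin 25 μg/mL, EDTA 100 μM and EGTA 100 μM. Triplicate incubation for 18–24 h at 4 °C (equilibrium), 1 mL final volume. Ki derived.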

[2] = Ratio of Ki for SERT to Ki for DAT
How it was run: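 SERT Ki divided by DAT Ki. Both come from [125I]RTI-55 (0.01 nM) binding in pH 7.4 sodium phosphate/BSA buffer with protease inhibitors, run in triplicate for 18–24 h at 4 °C.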

[3] = biological target: Sodium-dependent dopamine transporter (Homo sapiens, UniProt Q01959); assay: Displacement of [125I]RTI55 from DAT; how it was run: as §1
Sodium-dependent dopamine transporter, sequence (Q01959 whole entry): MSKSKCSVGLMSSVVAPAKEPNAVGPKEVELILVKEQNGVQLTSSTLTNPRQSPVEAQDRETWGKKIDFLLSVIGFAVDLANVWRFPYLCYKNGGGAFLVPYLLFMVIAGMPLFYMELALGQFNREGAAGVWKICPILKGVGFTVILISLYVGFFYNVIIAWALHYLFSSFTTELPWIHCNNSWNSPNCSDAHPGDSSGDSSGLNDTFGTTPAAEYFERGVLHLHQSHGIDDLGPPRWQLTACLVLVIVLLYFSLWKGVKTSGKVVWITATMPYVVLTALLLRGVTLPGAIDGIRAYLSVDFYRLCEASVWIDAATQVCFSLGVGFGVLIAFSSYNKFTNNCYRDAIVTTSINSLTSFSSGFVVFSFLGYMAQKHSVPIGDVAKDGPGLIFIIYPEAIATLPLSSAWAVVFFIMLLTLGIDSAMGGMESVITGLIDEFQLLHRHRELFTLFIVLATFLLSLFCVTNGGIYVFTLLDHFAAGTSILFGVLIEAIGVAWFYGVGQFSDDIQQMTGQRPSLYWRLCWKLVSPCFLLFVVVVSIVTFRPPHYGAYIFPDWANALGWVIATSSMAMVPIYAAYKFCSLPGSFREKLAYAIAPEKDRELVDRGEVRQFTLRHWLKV

Sodium-dependent serotonin transporter, sequence (P31645 whole entry): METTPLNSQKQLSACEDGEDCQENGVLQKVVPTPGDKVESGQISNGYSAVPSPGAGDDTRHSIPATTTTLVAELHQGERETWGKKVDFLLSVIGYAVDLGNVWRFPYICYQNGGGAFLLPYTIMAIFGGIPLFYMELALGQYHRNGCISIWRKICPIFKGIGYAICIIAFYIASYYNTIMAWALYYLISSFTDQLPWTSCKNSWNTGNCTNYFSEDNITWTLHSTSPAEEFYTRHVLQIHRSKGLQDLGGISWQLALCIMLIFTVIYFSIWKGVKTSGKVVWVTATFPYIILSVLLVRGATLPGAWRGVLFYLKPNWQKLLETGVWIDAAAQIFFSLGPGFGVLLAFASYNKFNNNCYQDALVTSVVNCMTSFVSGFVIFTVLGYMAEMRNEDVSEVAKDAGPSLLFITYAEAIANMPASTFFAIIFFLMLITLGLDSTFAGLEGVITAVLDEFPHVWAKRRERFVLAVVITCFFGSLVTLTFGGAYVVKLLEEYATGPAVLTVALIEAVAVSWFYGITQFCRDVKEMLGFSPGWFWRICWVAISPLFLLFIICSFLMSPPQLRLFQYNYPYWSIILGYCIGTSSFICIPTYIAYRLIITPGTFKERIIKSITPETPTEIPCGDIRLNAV

Row | SMILES | Ki [1] [µM] | Ratio Ki [2] | Ki [3] [µM]
1 | O=C(Cc1ccccc1)CN1CCN(CCOC(c2ccccc2)c2ccccc2)CC1 | 2.5 | 250 | 
2 | O=C(Cc1ccccc1)CN1CCN(CCOC(c2ccc(F)cc2)c2ccc(F)cc2)CC1 | 0.25 | 38 | 
3 | CC(Cc1ccccc1)CN1CCN(CCOC(c2ccc(F)cc2)c2ccc(F)cc2)CC1 (single isomer, unassigned; (-)) [listing 1 of 2 here] | 0.19 |  | 
4 | C=C(Cc1ccccc1)CN1CCN(CCOC(c2ccc(F)cc2)c2ccc(F)cc2)CC1 | 0.43 | 4 | 
5 | FC[C@@H](Cc1ccccc1)N1CCN(CCOC(c2ccc(F)cc2)c2ccc(F)cc2)CC1 | 0.19 | 2 | 
6 | O[C@H](Cc1ccccc1)CN1CCN(CCOC(c2ccc(F)cc2)c2ccc(F)cc2)CC1 | 0.16 | 13 | 0.012
7 | O=C(CN1CCN(CCOC(c2ccc(F)cc2)c2ccc(F)cc2)CC1)c1ccccc1 | 0.088 | 2 | 
8 | CC(Cc1ccccc1)CN1CCN(CCOC(c2ccc(F)cc2)c2ccc(F)cc2)CC1 (single isomer, unassigned; (-)) [listing 2 of 2 here] |  | 11 | 
9 | CO[C@@H](Cc1ccccc1)CN1CCN(CCOC(c2ccc(F)cc2)c2ccc(F)cc2)CC1 | 0.22 | 8 | 
10 | C=C(CCN1CCN(CCOC(c2ccc(F)cc2)c2ccc(F)cc2)CC1)c1ccccc1 | 0.19 | 11 | 
11 | C=C(CCN1CCN(CCOC(c2ccccc2)c2ccccc2)CC1)c1ccccc1 | 1.8 | 59 | 
12 | O=C(CN1CCN(CCOC(c2ccccc2)c2ccccc2)CC1)c1ccccc1 | 1.4 | 3 | 
13 | CO[C@H](Cc1ccccc1)CN1CCN(CCOC(c2ccc(F)cc2)c2ccc(F)cc2)CC1 | 0.25 | 9 | 
14 | N[C@@H](Cc1ccccc1)CN1CCN(CCOC(c2ccc(F)cc2)c2ccc(F)cc2)CC1 | 0.088 | 2 | 
15 | CC(O)(Cc1ccccc1)CN1CCN(CCOC(c2ccc(F)cc2)c2ccc(F)cc2)CC1 (centres undefined) | 0.31 | 6 | 
16 | CC(O)(CCN1CCN(CCOC(c2ccccc2)c2ccccc2)CC1)c1ccccc1 (centres undefined) | 1.8 | 254 | 
17 | Fc1ccc(C(OCCN2CCN(C[C@@H](F)Cc3ccccc3)CC2)c2ccc(F)cc2)cc1 | 0.29 | 109 | 
18 | Fc1ccc(C(OCCN2CCN(CCc3ccccc3)CC2)c2ccc(F)cc2)cc1 | 0.036 | 5 | 0.008
19 | O[C@H](Cc1ccccc1)CN1CCN(CCOC(c2ccccc2)c2ccccc2)CC1 | 1.8 | 72 | 0.025
20 | CC(O)(Cc1ccccc1)CN1CCN(CCOC(c2ccccc2)c2ccccc2)CC1 (centres undefined) | 2 | 14 | 
21 | CC(Cc1ccccc1)CN1CCN(CCOC(c2ccc(F)cc2)c2ccc(F)cc2)CC1 (stereo in doubt; (+)-7) [listing 1 of 2 here] | 0.12 |  | 
22 | Fc1ccc(C(OCCN2CCN(C[C@H](F)Cc3ccccc3)CC2)c2ccc(F)cc2)cc1 | 0.54 | 25 | 
23 | C=C(Cc1ccccc1)CN1CCN(CCOC(c2ccccc2)c2ccccc2)CC1 | 3.3 | 8 | 
24 | O[C@@H](Cc1ccccc1)CN1CCN(CCOC(c2ccc(F)cc2)c2ccc(F)cc2)CC1 | 0.23 | 307 | 0.00075
25 | N[C@H](Cc1ccccc1)CN1CCN(CCOC(c2ccc(F)cc2)c2ccc(F)cc2)CC1 | 0.022 | 1 | 
26 | O[C@@H](Cc1ccccc1)CN1CCN(CCOC(c2ccccc2)c2ccccc2)CC1 | 2.2 | 957 | 0.0023
27 | FC[C@H](Cc1ccccc1)N1CCN(CCOC(c2ccc(F)cc2)c2ccc(F)cc2)CC1 | 0.11 | 0.8 | 
28 | CC(O)(CCN1CCN(CCOC(c2ccc(F)cc2)c2ccc(F)cc2)CC1)c1ccccc1 (centres undefined) | 0.15 | 39 | 
29 | CC(Cc1ccccc1)CN1CCN(CCOC(c2ccc(F)cc2)c2ccc(F)cc2)CC1 (stereo in doubt; (+)-7) [listing 2 of 2 here] |  | 7 | 
